Consider two molecules from ChEMBL document CHEMBL1124374, “Enkephalinase inhibitors. 1. 2,4-Dibenzylglutaric acid derivatives” (J Med Chem, 1989).

The test system of test [1] is Mus musculus. In words: Tail-flick latency observed in CF-1 mice after the administration (30 mg/kg) followed by icv administration of DAEM ([D-Ala2,Met5]enkephalin). The class given is functional. Summed up: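 Male CF-1 mice (20–22 g) given test agent or vehicle sc, followed immediately by icv DAEM (1 μg) or vehicle. Tail-flick latency measured 30 min later, cutoff 10 s, n = 10.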
(Hot-plate and tail-flick tests time the reaction to a heat stimulus.)

Test [2] concerns Mus musculus. In words: Doubling of hotplate jump-latency activity in mouse after intra cerebro ventricular administration of the compound. The class given is functional. Summed up: (§1)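 Male CF1 mice (18–23 g) dosed icv or sc; 15 min later placed singly on a copper hot plate held at 55 °C. Latency to jump recorded, cutoff 240 s. MED = minimum effective dose. ED200 = dose doubling jump latency.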

Test [3] deals with T1, Neprilysin (Oryctolagus cuniculus, UniProt P08049).
T1 sequence (P08049 whole entry): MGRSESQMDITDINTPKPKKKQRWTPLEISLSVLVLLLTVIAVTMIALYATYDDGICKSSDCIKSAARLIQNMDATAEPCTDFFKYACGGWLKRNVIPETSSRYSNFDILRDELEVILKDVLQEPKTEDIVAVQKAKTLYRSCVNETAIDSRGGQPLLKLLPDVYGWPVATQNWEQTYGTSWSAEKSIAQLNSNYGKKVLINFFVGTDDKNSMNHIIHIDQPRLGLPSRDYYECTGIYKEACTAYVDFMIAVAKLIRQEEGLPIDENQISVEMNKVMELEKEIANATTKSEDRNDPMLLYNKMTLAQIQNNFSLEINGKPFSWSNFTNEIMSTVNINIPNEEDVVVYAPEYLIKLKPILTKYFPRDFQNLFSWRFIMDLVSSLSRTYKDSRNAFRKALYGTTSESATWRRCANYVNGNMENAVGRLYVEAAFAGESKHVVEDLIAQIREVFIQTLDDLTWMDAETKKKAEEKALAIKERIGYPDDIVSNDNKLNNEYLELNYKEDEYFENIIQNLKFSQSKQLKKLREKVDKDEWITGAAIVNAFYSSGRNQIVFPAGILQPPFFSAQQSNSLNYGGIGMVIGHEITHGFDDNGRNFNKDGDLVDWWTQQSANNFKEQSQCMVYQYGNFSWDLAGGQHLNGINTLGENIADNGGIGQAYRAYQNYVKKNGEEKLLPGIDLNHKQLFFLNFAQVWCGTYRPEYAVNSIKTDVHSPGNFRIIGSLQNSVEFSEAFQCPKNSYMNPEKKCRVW
In words: Inhibitory activity against Enkephalinase from rabbit using method 2 is determined. The essentials: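 Rabbit protease 24.11 (15 ng protein) incubated 10 min at 37 °C with [Tyr-3H]Leu-enkephalin plus unlabeled Leu-enkephalin (1 μM final) in 50 mM Tris-HCl, pH 6.5. Stopped with TFA. Tyr-Gly-Gly product separated from substrate by C4 reverse-phase HPLC (isocratic, 0.09% TFA/acetonitrile). Fractions counted by scintillation.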

In test [4] the test system is Mus musculus. Put plainly: Hot-plate jump-latency activity in mouse 15 minutes after subcutaneous administration. Type of test: functional. The conditions noted are these: sc, 0.25 h, read-out: MED. Summed up: as §1
Test [5] deals with T2, Neprilysin (Rattus norvegicus, UniProt P07861).
T2 sequence (P07861 whole entry): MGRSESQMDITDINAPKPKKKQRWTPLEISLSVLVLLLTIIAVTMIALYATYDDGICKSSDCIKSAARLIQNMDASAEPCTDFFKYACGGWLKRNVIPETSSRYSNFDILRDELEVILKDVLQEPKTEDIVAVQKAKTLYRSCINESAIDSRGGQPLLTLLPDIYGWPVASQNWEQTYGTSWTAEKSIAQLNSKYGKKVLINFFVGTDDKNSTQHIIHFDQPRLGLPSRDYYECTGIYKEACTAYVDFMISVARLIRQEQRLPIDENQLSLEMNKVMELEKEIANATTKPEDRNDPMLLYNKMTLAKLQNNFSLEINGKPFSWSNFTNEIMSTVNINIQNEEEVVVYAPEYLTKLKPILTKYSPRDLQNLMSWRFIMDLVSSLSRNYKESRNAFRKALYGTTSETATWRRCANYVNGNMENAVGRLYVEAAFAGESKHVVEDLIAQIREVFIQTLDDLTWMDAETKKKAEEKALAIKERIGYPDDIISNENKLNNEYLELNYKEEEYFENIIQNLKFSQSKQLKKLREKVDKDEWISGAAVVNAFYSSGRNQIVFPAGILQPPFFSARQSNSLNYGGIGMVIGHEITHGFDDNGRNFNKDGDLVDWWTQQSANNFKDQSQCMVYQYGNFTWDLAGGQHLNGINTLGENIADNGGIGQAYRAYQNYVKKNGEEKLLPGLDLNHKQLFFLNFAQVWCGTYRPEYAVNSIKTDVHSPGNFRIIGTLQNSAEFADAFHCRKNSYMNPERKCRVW
Put plainly: Inhibition of enkephalinase activity in synaptic membranes prepared from rat striatum. The class given is cell membranes.

Test [6] concerns Mus musculus. In words: Stretching activity in male CF-1 mice, after the intra peritoneal administration of acetic acid and subcutaneous administration of compound. Type of test: functional. The conditions noted are these: sc. Summed up: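 Male CF-1 mice (18–22 g), twelve per dose of agent or vehicle, dosed sc 15 min before ip 3% aqueous acetic acid at 10 mL/kg. Five minutes after irritant, stretching episodes counted over 10 min. ED50 derived from these counts.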

In test [7] the test system is Mus musculus. Put plainly: Doubling of hotplate jump-latency activity in mouse after subcutaneous administration of the compound. The class given is functional. Summed up: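 Male CF1 mice (18–23 g) dosed sc; 15 min later placed singly on copper hot plate held at 55 °C. Latency to jump off recorded, cutoff 240 s. ED200 is the dose doubling jump latency.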
Test [8] deals with Mus musculus. Put plainly: Tail-flick latency observed in CF-1 mice after the administration (3 mg/kg) followed by icv administration of DAEM ([D-Ala2,Met5]enkephalin). Type of test: functional. The essentials:
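Male CF-1 mice (20–22 g) given test agent or vehicle sc, then immediately DAEM (1 μg) or vehicle icv. Tail-flick latency read 30 min later, cutoff 10 s; n = 10 per group.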

`O=C(O)CCNC(=O)[C@H](Cc1ccccc1)C[C@@H](Cc1ccccc1)C(=O)O` showed a Reaction time in test [1] of 8.6 s. Besides, the ED200 in test [2] came out at 15 µg. Also, the results for the half-inhibitory concentration (IC50) in test [3] and in test [5] were 5 nM and 8 nM, respectively. Further, the minimal effective dose in test [4] is greater than 30 mg/kg.
For `O=C(O)CNC(=O)C(CS)Cc1ccccc1` (stereo not given) [THIORPHAN], the 50% effective dose (ED50) (usually the dose that gives a 50% effect, or the effect in half of the subjects) in test [6] worked out at 38 mg/kg. The values for the ED200 in test [7] and in test [2] were greater than 100 mg/kg and 75 µg, respectively. Also, the minimal effective dose in test [4] came out at 100 mg/kg. The molecule further returned a Reaction time in test [8] of 7.5 s.
